Assay results published in paper PMC8025739 (Journal of medicinal chemistry, 2019).

Assays:
[1] = Metabolic stability in swine intestinal; format: in vitro ADME; conditions: swine intestinal (jejunum) homogenate, 20 μm, 37 °C, 1 h (Figure 1B)
[2] = In vitro plasma stability, mouse plasma; format: in vitro ADME; conditions: prodrug 20 μm, 37 °C
[3] = In vitro plasma stability, swine plasma; format: in vitro ADME; conditions: prodrug 20 μm, 37 °C
[4] = In vitro plasma stability, human plasma; format: in vitro ADME; conditions: prodrug 20 μm, 37 °C
[5] = Metabolic stability in swine liver homogenate; format: in vitro ADME; conditions: 20 μm, 37 °C, 1 h (Figure 1A)
P493B lymphoma cells = assay: Human tumor cell-to-plasma partitioning, P493B cells in human plasma; format: cell-based; conditions: human plasma with P493B cells, 0.25-2 h (Figure 3A)
Summary of the method: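 P493B lymphoma cells were grown in RPMI 1640 with L-glutamine, 10% FBS and 1% antibiotic/antimycotic at 37 °C and 5% CO2. Pelleted cells were resuspended in human plasma at 10 million cells/mL and preincubated 5 min at 37 °C. Test compound was incubated at 37 °C for 1 h, or for 0.25, 0.5, 1 and 2 h. Plasma and washed pellets were analysed for intact prodrug and DON by LC–MS/MS, with DON dabsyl-derivatised.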

[6] = Negative control incubation without enzymes; format: physicochemical; conditions: no enzyme, pH 6 buffer, 37 °C, 3 h
[7] = Pharmacokinetics in EL4 tumor-bearing CES1-/- mice; format: in vivo, C57BL/6 CES1−/− mice
Summary of the method: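 EL4 cells (1 × 10^6 in PBS) were implanted SC in the flank of male and female C57BL/6 CES1−/− mice (6–8 weeks). At about 400 mm3 tumour volume, a single 3.2 mg/kg SC dose was given in ethanol/Tween 80/saline (5:10:85). Plasma, jejunum and tumour were sampled at set times, n = 3 per time point. Analysis was LC–MS/MS with noncompartmental parameters, mean ± SEM.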

Compound	% remaining at 1 h in swine intestinal homogenate [1]	Plasma Stability (%Remaining at 1 h) Swine [3]	Plasma Stability (%Remaining at 1 h) Human [4]	other results
CC(=O)NCCCC[C@H](NC(=O)OCC1c2ccccc2-c2ccccc21)C(=O)N[C@@H](CCC(=O)C=[N+]=[N-])C(=O)OC(C)C [Compound 3, Isopropyl 2-(2-((((9H-Fluoren-9-yl)methoxy)carbonyl)-amino)-6-acetamidohexanamido)-6-diazo-5-oxohexanoate]	instability			
CCCCCCCCCCCCCCCC(=O)N[C@@H](CCCCNC(C)=O)C(=O)N[C@@H](CCC(=O)C=[N+]=[N-])C(=O)OC(C)C [Compound 4, Isopropyl 2-(6-Acetamido-2-palmitamidohexanamido)-6-diazo-5-oxohexanoate]	unstable			
CC(=O)NCCCC[C@H](NC(=O)C12CC3CC(CC(C3)C1)C2)C(=O)N[C@@H](CCC(=O)C=[N+]=[N-])C(=O)OC(C)C [Compound 6, isopropyl 2-(6-acetamido-2-(adamantane-1-carboxamido)hexanamido)-6-diazo-5-oxohexanoate]		complete stability	complete stability	Plasma Stability (%Remaining at 1 h) Mouse [2]: instability; % remaining at 1 h in swine liver homogenate [5]: 100%; stability of intact prodrug in human plasma, time course (P493B lymphoma cells): stable over the 2 h incubation period; chemical stability in negative control without enzymes [6]: chemically stable; intact prodrug measured in tumor ([7]; EL4 tumor, SC 3.2 mg/kg): minimal; DON AUC in tumor after dosing of 6 ([7]; EL4 tumor, SC 3.2 mg/kg (1 mg/kg DON equivalent), AUC0–t): 5.1 nmol·h/g; DON AUC in jejunum (GI tissues) after dosing of 6 ([7]; jejunum, SC 3.2 mg/kg (1 mg/kg DON equivalent), AUC0–t): 0.45 nmol·h/g; intact prodrug levels in jejunum ([7]; jejunum, SC 3.2 mg/kg, below the limit of quantification): < 0.001 nmol/mL
CC(=O)NCCCC[C@H](NC(=O)[C@@H](N)Cc1c[nH]c2ccccc12)C(=O)N[C@@H](CCC(=O)C=[N+]=[N-])C(=O)OC(C)C [Compound 9, Isopropyl 2-(6-Acetamido-2-(2-amino-3-(1H-indol-3-yl)-propanamido)hexanamido)-6-diazo-5-oxohexanoate]	instability	unstable	unstable	
CC(=O)NCCCC[C@H](NC(=O)[C@H](Cc1c[nH]c2ccccc12)NC(=O)C(C)(C)C)C(=O)N[C@@H](CCC(=O)C=[N+]=[N-])C(=O)OC(C)C [Compound 11, Isopropyl 2-(2-(3-(1H-Indol-3-yl)-2-pivalamidopropanamido)-6-acetamidohexanamido)-6-diazo-5-oxohexanoate]	instability			
CC(=O)NCCCC[C@H](NC(=O)[C@@H]1Cc2ccccc2CN1)C(=O)N[C@@H](CCC(=O)C=[N+]=[N-])C(=O)OC(C)C [Compound 12, Isopropyl 2-(6-Acetamido-2-(1,2,3,4-tetrahydroisoquinoline-3-carboxamido)hexanamido)-6-diazo-5-oxohexanoate]	instability			
